This is a sample that favours compounds with a hit; in the whole collection about 2.2% have one here.
Rin1-Abl PPI inh: inhibitors of human Rin1-Abl protein interaction. P00519+Q13671. TR-FRET Rin1/Abl binding, biochemical. inhibition, % at 7.35 µM. AID 588664. 0.4% of 360,000 active; in the data active = inhibition above about 5%, passing the limit was not always enough
UBC9 SUMO inh: blocks human SUMOylation mediated by UBC9 | HTRF SUMOylation assay, SAE1/SAE2 + UBC9, in vitro | inhibition, % at 35 µM | 0.36% of 290,000 active | AID 2006; in the data active = inhibition above about 50%, passing the limit was not always enough
Target sequence (P63279 whole entry, looked up): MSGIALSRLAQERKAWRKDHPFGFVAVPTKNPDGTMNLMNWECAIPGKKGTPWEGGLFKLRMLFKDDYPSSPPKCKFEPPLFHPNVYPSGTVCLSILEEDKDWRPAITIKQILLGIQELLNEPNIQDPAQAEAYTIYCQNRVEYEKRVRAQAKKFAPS
PAD4 inh: inhibitors of human PAD4. Q9UM07. recombinant PAD4, RCA probe fluorescence polarization. inhibition, % at 6.36 µM. 0.41% of 330,000 active. AID 485272;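 active = percent inhibition above a cutoff equal to the mean of all tested compounds plus 3 SD, cut at about 15% in these data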;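 note: 0% = PAD4 with RCA probe and DMSO and 100% = probe without PAD4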
Apaf1 inhib: inhibitors of human Apaf-1 apoptosome; inhibition, % at 20 µM; 0.71% of 330,000 active; O14727; reconstituted apoptosome caspase-3 activity, DEVD-Rh110 fluorescence; active = inhibition of at least 40% at 20 µM;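 note: plate controls were DMSO wells for no effect and DEVD-CHO caspase inhibitor wells for full effect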
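detection = Rh110 fluorescence intensity | test system = biochemical Apaf-1 apoptosome reconstitution | also added = cytochrome c and DEVD-Rh110 substrate | schedule = 30 min plus 50 min, RT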
GSTO1 counter: blocks human GSTO1 in RBBP9 counter-screen. recombinant GSTO1, activity-based probe fluorescence polarization. inhibition, % at 5.96 µM. 1.1% of 300,000 active;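 active = inhibition above the campaign mean inhibition plus 3 SD, cut at about 35% in these data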;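 note: 0% = GSTO1-1 with DMSO and 100% = wells lacking GSTO1-1 enzyme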
Target sequence (P78417 whole entry, looked up): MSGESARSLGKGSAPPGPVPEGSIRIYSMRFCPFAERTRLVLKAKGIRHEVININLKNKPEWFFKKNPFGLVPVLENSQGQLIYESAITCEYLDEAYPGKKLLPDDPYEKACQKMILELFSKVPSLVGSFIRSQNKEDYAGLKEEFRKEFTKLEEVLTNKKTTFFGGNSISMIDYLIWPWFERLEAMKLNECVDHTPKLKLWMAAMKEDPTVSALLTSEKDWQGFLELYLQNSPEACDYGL
UBC13 polyUb: inhibitors of human UBC13 polyubiquitin chain formation; 0.47% of 330,000 active; P61088; AID 485273; TR-FRET; inhibition, % at 20 µM; in the data active = inhibition above about 45%, passing the limit was not always enough
Target sequence (P61088 whole entry, looked up): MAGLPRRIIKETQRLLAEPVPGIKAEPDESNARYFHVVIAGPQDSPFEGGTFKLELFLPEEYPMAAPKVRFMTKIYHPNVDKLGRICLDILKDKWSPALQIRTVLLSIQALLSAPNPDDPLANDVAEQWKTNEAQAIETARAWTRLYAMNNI
PAD4 FP conf: PAD4 (human) inhibition, confirmed; shares compounds with PAD4 inh; recombinant PAD4, RCA probe fluorescence polarization; inhibition, % at 6.36 µM; 28% of 1,200 active;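 active = mean inhibition across replicates above the hit cutoff set by the earlier primary screen, cut at about 15% in these data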;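 note: inhibitors block active-site labeling by the probe so polarization falls; 0% = PAD4 with probe and DMSO and 100% = probe without PAD4 enzyme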
* marks the source's active call; other numbers are inactive results; i = inactive; . = no result shown.

SMILES	Rin1-Abl PPI inh	UBC9 SUMO inh	PAD4 inh	Apaf1 inhib	GSTO1 counter	UBC13 polyUb	PAD4 FP conf
CC1(OC(=O)C2CCCC2)C(=O)C=C2C=C(c3ccsc3)N(C3CCCC3)C=C2C1=O (centres undefined)	2.1	-12.8	-5.3	25.2	17.1	-32.1	.
COC(=O)C(NS(=O)(=O)c1ccc(N2CCCC2=O)cc1)c1ccccc1 (centres undefined)	0.2	7.4	-0.6	-6.0	-4.2	1.1	.
COc1ccc(C(=O)Nc2ccc(S(=O)(=O)Nc3cc(C)nc(C)n3)cc2)c(OC)c1	-2.5	10.0	30.8*	0.0	-8.5	-4.1	21.4*
CC(=O)NC1=NN(c2ccccc2)C(=O)C1	0.6	-27.1	42.8*	15.4	12.5	1.7	2.7
Cc1cc(/C=C2/C(=O)NN(c3ccccc3)C2=O)c(C)n1-c1ccc(O)cc1	-4.4	-3.0	-1.3	12.3	-5.8	-34.7	.
O=C(CNC(=O)c1cccc(Cl)c1)Nc1ccc(F)c(F)c1F	3.0	10.6	1.4	5.6	2.8	-12.2	.
CCOC(=O)c1sc2nc(CSc3ccccc3)nc(N3CCC(C(N)=O)CC3)c2c1C	0.3	-2.2	39.9*	25.4	-6.7	3.6	-0.9
COc1ccc(OC)c(NC(=O)C2CCN(S(=O)(=O)c3cccs3)CC2)c1	1.2	-33.4	-2.2	4.5	1.9	2.0	.
CN(C)c1ccc(N/C=C/C(=O)c2ccc(F)cc2)cc1	5.2	4.2	31.2*	-8.1	45.5*	-26.0	-2.3
COCCCn1c(=N)c(C(=O)NC2CCCCC2)cc2c(=O)n3ccccc3nc21	0.0	19.7	-1.6	2.4	0.8	9.7	.
C[C@@H]1CN([C@@H](C)CO)C(=O)CCCn2nncc2CO[C@H]1CN(C)S(=O)(=O)c1ccccc1C#N	0.6	.	.	.	.	.	.
COc1ccccc1NC(=O)C1CCN(S(=O)(=O)c2cccs2)CC1	4.3	.	18.0*	2.6	.	1.4	4.5
Nc1cccc(N2C(=O)c3cccc4c(N)ccc(c34)C2=O)c1	-29.8	30.3	7.3	-1.7	5.1	-309.2	.
O=C1C(=O)N(c2ccc(O)cc2)C(c2ccccc2[N+](=O)[O-])/C1=C(\O)c1ccccc1 (centres undefined)	-2.3	30.7	23.6*	-3.3	2.7	-5.1	1.8
N#CCSc1nc2cc(C(=O)N3CCC(C(N)=O)CC3)ccc2c2nc3ccccc3n12	-4.5	15.2	21.9*	-6.9	0.5	7.5	25.1*
COc1ccc(C)cc1N(C(=O)c1ccccc1F)c1nc2ccccc2s1	0.1	-21.7	28.6*	18.8	5.3	-0.5	29.1*
CCOc1ccc2c(O)csc2c1	-0.1	-1.9	24.4*	10.6	2.8	-3.5	19.8*
COC(=O)c1cccc(F)c1C(=O)c1cccc2ccccc12	-4.5	.	.	.	.	.	.
CN(C(=O)c1ccccc1-c1ncc[nH]1)C1CCCN(Cc2ccccc2F)C1 (centres undefined)	-3.1	9.8	0.2	10.8	6.8	-4.3	.
CC(C)c1ccc(OCc2nc(-c3ccccn3)no2)c(Br)c1	1.7	-35.9	20.2*	17.4	-4.4	9.7	-3.2
CN1CCN(C(=O)c2ccc(-c3cnn(C)c3)c3ccoc23)CC1	2.2	.	.	.	.	.	.
CCOC(=O)C1CCCN(C(=O)c2ccc(C(F)(F)F)nc2C)CC1 (centres undefined)	-2.1	.	.	.	.	.	.
CC(=O)OCCNc1cc(SCc2ccco2)c2nonc2c1[N+](=O)[O-]	-6.2	92.8	15.9*	.	23.9	.	-3.7
CC(=NC1CCCC1)c1c(C)[nH]n(-c2nc3ccccc3s2)c1=O	-2.6	32.2	19.0*	13.1	-13.1	4.4	17.5*
COc1ccc(C(=O)OCC(=O)c2ccc(CNC(C)=O)s2)cc1	4.6	.	-0.8	12.6	.	-8.4	.
SMILES	Rin1-Abl PPI inh	UBC9 SUMO inh	PAD4 inh	Apaf1 inhib	GSTO1 counter	UBC13 polyUb	PAD4 FP conf
CC/C(=C\C(=O)c1ccncc1)Nc1ccc(O)cc1	0.9	13.8	77.3*	-3.6	9.7	-8.5	-5.4
COC(=O)c1c(NC(=O)c2ccco2)sc(C(=O)N(C)C)c1C	-4.8	2.0	19.0*	12.1	10.6	-0.9	15.8*
Cc1ccccc1NC(=O)CSc1n[nH]c(-c2ccco2)n1	0.3	-1.3	-3.1	-1.2	17.2	-6.9	.
Cc1ccccc1C(=O)N=c1c(C#N)cc2c(=O)n3cccc(C)c3nc2n1Cc1ccco1	.	22.0	-0.8	17.7	3.3	-5.4	.
COC(=O)CCC(=O)OC1(C)C(=O)C2=COC(c3ccc(OC)cc3)=CC2=C(Br)C1=O (centres undefined)	.	-8.3	-1.6	0.7	20.2	-41.1	.
CCCC(C(=O)NC1CCCC1)N(CC1CCCO1)C(=O)c1snc(C(N)=O)c1N (centres undefined)	0.7	11.8	-4.0	6.4	-1.2	22.4	.
CC(C)c1ccc(N(C(=O)c2cc3ccccc3oc2=O)C2C=CS(=O)(=O)C2)cc1 (centres undefined)	-0.6	13.7	16.9*	13.2	3.6	-19.8	-4.8
CCc1nnc(N/N=C/c2c(Cl)cccc2Cl)n1N	1.8	-4.7	21.3*	-13.3	16.0	3.8	2.1
CC1(c2ccc([N+](=O)[O-])cc2)Nc2ccccc2S1 (centres undefined)	0.1	-0.8	17.1*	14.9	5.2	-8.3	2.1
C/C(=N\NC(=O)C(=O)Nc1cccc(Cl)c1C)c1ccncc1	-2.4	-9.3	25.4*	0.3	4.5	7.8	2.0
COC(=O)CCCC1=CC2=CC(=O)C(C)(OC(=O)c3cccs3)C(=O)C2=CN1CCc1ccccn1 (centres undefined)	-1.5	21.8	17.1*	16.5	32.5	-44.5	-10.6
Cc1ccc(C)c(-n2sc3ccc(F)cc3c2=O)c1	0.4	.	37.6*	-1.8	.	-11.6	35.1*
O=C(Nc1ccn(CCCNCc2ccccn2)c(=O)n1)OCc1ccccc1	3.9	.	.	.	.	.	.
CSCc1c(C(=O)OCC(=O)c2ccc[nH]2)oc2ccccc12	2.6	.	.	21.4	.	-11.5	.
CCCCN(C)C1=CC2=CC(=C(C#N)C#N)CCC2CC1 (centres undefined)	-63.1	10.4	45.7*	-76.4	1.6	i	21.0*
CCC(=O)Nc1c(S(=O)(=O)c2ccccc2)c2nc3ccccc3nc2n1C(C)c1ccccc1 (centres undefined)	-1.9	5.5	-0.8	34.9	-3.9	-20.3	.
N#CC(C#N)=C1C=C2C=C(N3CCCCC3)CCC2CC1 (centres undefined)	.	-2.4	49.0*	.	-26.4	.	21.1*
COc1ccc(N2C(=O)CSC23C(=O)N(CC(=O)NC2CCCC2)c2ccccc23)cc1 (centres undefined)	2.2	6.4	15.9*	-12.3	-4.5	-11.1	14.0
CCOc1ccccc1Oc1c(C)oc2cc(OC(=O)c3ccco3)ccc2c1=O	1.9	37.4	2.0	-11.3	5.5	12.5	.
